Laboratory results as given in ChEMBL document CHEMBL2331233, “Rational design, efficient syntheses and biological evaluation of N,N'-symmetrically bis-substituted butylimidazole analogs as a new class of potent Angiotensin II receptor blockers” (Eur J Med Chem, 2013).

Assays:
[1] = Antagonist activity at Angiotensin 2 type-1 receptor in Wistar rat uterus assessed as suppression of ANG2-induced contraction
[2] = molecular target: T1, Type-1 angiotensin II receptor (Homo sapiens, UniProt P30556); assay: Displacement of [125I-Sar1-Ile8]-ANG2 from human Angiotensin 2 type-1 receptor expressed in HEK293 cells after 1 hr by gamma counting analysis; type: cell-based
T1 sequence (P30556 whole entry): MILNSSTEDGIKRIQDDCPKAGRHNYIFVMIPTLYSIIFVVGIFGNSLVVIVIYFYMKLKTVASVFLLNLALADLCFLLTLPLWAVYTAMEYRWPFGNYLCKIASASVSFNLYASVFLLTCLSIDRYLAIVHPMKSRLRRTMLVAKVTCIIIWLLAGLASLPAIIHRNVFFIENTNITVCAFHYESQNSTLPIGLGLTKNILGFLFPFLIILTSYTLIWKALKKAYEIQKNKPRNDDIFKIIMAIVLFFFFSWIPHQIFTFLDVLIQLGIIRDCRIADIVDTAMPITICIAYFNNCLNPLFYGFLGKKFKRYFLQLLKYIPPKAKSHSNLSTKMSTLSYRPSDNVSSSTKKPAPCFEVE
In short: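 Membranes from HEK 293 cells stably transfected with human AT1 receptor (Geneticin 700 µg/mL selection) incubated in buffer B (50 mM Tris–HCl, 1 mM EDTA, 10 mM MgCl2, 0.2% BSA, bacitracin, aprotinin, pH 7.4) with 100,000–120,000 cpm radioligand and increasing analog concentrations, 1 h, 24 °C; GF/C filtration. Nonspecific binding with 1000 nM [Sar1-Ile8]ANGII. One-site nonlinear fit gives -log IC50; 2–4 experiments.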

Compound	pA2 [1]	IC50 [2] [nM]
CCCCc1c[n+](Cc2ccc(-c3ccccc3-c3nn[nH]n3)cc2)c(CO)n1Cc1ccc(-c2ccccc2-c2nn[nH]n2)cc1.[Br-]	8.58	4.27
CCCCc1c(Cl)[n+](Cc2ccc(-c3ccccc3-c3nn[nH]n3)cc2)cn1Cc1ccc(-c2ccccc2-c2nn[nH]n2)cc1		832
CCCCc1c(Br)[n+](Cc2ccc(-c3ccccc3-c3nn[nH]n3)cc2)cn1Cc1ccc(-c2ccccc2-c2nn[nH]n2)cc1		708
CCCCc1c(Cl)[n+](Cc2ccc(-c3ccccc3-c3nn[nH]n3)cc2)c(CO)n1Cc1ccc(-c2ccccc2-c2nn[nH]n2)cc1		6460
CCCCc1c(Br)[n+](Cc2ccc(-c3ccccc3-c3nn[nH]n3)cc2)c(CO)n1Cc1ccc(-c2ccccc2-c2nn[nH]n2)cc1.[Br-]	7.13	42.7
CCCCc1n(Cc2ccc(-c3ccccc3-c3nn[nH]n3)cc2)c(CO)c(Cl)[n+]1Cc1ccc(-c2ccccc2-c2nn[nH]n2)cc1		417

Now from value to compound:

pA2 [1]	IC50 [2] [nM]	Compound
	1700	CCCCc1n(Cc2ccc(-c3ccccc3-c3nn[nH]n3)cc2)cc[n+]1Cc1ccc(-c2ccccc2-c2nn[nH]n2)cc1
	331	CCCCc1c[n+](Cc2ccc(-c3ccccc3C(=O)O)cc2)cn1Cc1ccc(-c2ccccc2C(=O)O)cc1
	501	CCCCc1c[n+](Cc2ccc(-c3ccccc3C(=O)O)cc2)c(CO)n1Cc1ccc(-c2ccccc2C(=O)O)cc1
	0.347	CCCCc1c[n+](Cc2ccc(-c3ccccc3-c3nn[nH]n3)cc2)cn1Cc1ccc(-c2ccccc2-c2nn[nH]n2)cc1
	0.912	CCCCc1c[n+](Cc2ccc(-c3ccccc3-c3nn[n-]n3)cc2)cn1Cc1ccc(-c2ccccc2-c2nn[nH]n2)cc1
8.45	2.88	CCCCc1c[n+](Cc2ccc(-c3ccccc3-c3nn[n-]n3)cc2)cn1Cc1ccc(-c2ccccc2-c2nn[n-]n2)cc1.[Br-].[Na+].[Na+]
